Data published in ChEMBL document CHEMBL1629467, “Design and synthesis of novel tetrahydro-2H-Pyrano[3,2-c]pyridazin-3(6H)-one derivatives as potential anticancer agents” (Eur J Med Chem, 2010).

Tested on: SK-BR-3
Test: Selectivity ratio of IC50 for human SK-BR-3 cells to IC50 for human A549 cells
Assay type: functional
Conditions: not given

Row | SMILES | Selectivity ratio
1 | CO[C@@H]1CC=C2NN(c3cc4ccccc4[nH]3)C(=O)C[C@]2(C)O1 | 5
2 | CO[C@@H]1CC=C2NN(c3cc4ccccc4[nH]3)C(=O)C[C@]2(c2ccncc2)O1 | 30
3 | COc1cc(OC)cc(N2NC3=CC[C@@H](OC)O[C@@]3(c3ccncc3)CC2=O)c1 | 30
4 | CO[C@@H]1CC=C2NN(c3cncnc3)C(=O)C[C@]2(C)O1 | 5
5 | COc1cc(OC)cc(N2NC3=CC[C@@H](OC)O[C@@]3(C)CC2=O)c1 | 5
6 | CO[C@@H]1CC=C2NN(c3cc4ccccc4[nH]3)C(=O)C[C@]2(c2ccccc2)O1 | 20

Tested on: SK-BR-3
Test: Selectivity ratio of IC50 for human SK-BR-3 cells to IC50 for human HCT116 cells
Assay type: functional
Conditions: not given

Row | SMILES | Selectivity ratio
7 | CO[C@@H]1CC=C2NN(c3cc4ccccc4[nH]3)C(=O)C[C@]2(c2ccncc2)O1 | 30
8 | COc1cc(OC)cc(N2NC3=CC[C@@H](OC)O[C@@]3(c3ccncc3)CC2=O)c1 | 30
9 | CO[C@@H]1CC=C2NN(c3cc4ccccc4[nH]3)C(=O)C[C@]2(c2ccccc2)O1 | 20

Tested on: SK-N-SH
Test: Selectivity ratio of IC50 for human SK-BR-3 cells to IC50 for human SK-N-SH cells
Assay type: functional
Conditions: not given

Row | SMILES | Selectivity ratio
10 | CO[C@@H]1CC=C2NN(c3cc4ccccc4[nH]3)C(=O)C[C@]2(c2ccncc2)O1 | 30
11 | COc1cc(OC)cc(N2NC3=CC[C@@H](OC)O[C@@]3(c3ccncc3)CC2=O)c1 | 30
12 | CO[C@@H]1CC=C2NN(c3cc4ccccc4[nH]3)C(=O)C[C@]2(c2ccccc2)O1 | 20

Tested on: SK-BR-3
Test: Selectivity ratio of IC50 for human SK-BR-3 cells to IC50 for human DU145 cells
Assay type: functional
Conditions: not given

Row | SMILES | Selectivity ratio
13 | CO[C@@H]1CC=C2NN(c3cc4ccccc4[nH]3)C(=O)C[C@]2(c2ccncc2)O1 | 30
14 | COc1cc(OC)cc(N2NC3=CC[C@@H](OC)O[C@@]3(c3ccncc3)CC2=O)c1 | 30
15 | CO[C@@H]1CC=C2NN(c3cc4ccccc4[nH]3)C(=O)C[C@]2(c2ccccc2)O1 | 20

Tested on: SK-BR-3
Test: Selectivity for human SK-BR-3 cells over human MCF10A cells
Conditions: not given

Row | SMILES | Ratio | Selectivity ratio
16 | CO[C@@H]1CC=C2NN(c3cc4ccccc4[nH]3)C(=O)C[C@]2(c2ccncc2)O1 | 290 | 290
17 | COc1cc(OC)cc(N2NC3=CC[C@@H](OC)O[C@@]3(c3ccncc3)CC2=O)c1 | 290 | 290

Tested on: not listed separately
Test: Cytotoxicity against human MCF10A cells at 0.1 uM after 72 hrs by MTT assay
Assay type: cell-based
Conditions: mcf-10a
Procedure, shortened: (§1)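 Cells were plated in 96-well plates with medium and treated after 24 h with five test concentrations, each in triplicate, for 72 h. They were then washed with PBS, and fresh medium plus MTT (stock 3 mg/mL in PBS) was added for 4 h at 37 °C. Formazan was dissolved in DMSO for 30 min, absorbance was read, and the data were converted to % cell viability.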

Row | SMILES | Activity
18 | CO[C@@H]1CC=C2NN(c3cc4ccccc4[nH]3)C(=O)C[C@]2(c2ccncc2)O1 | Non-toxic
19 | COc1cc(OC)cc(N2NC3=CC[C@@H](OC)O[C@@]3(c3ccncc3)CC2=O)c1 | Non-toxic

Tested on: not listed separately
Test: Cytotoxicity against human MCF10A cells at 0.3 uM after 72 hrs by MTT assay
Assay type: cell-based
Conditions: mcf-10a
Procedure, shortened: as §1

Row | SMILES | Activity
20 | CO[C@@H]1CC=C2NN(c3cc4ccccc4[nH]3)C(=O)C[C@]2(c2ccncc2)O1 | Non-toxic
21 | COc1cc(OC)cc(N2NC3=CC[C@@H](OC)O[C@@]3(c3ccncc3)CC2=O)c1 | Non-toxic

Tested on: not listed separately
Test: Cytotoxicity against human MCF10A cells at 1 uM after 72 hrs by MTT assay
Assay type: cell-based
Conditions: mcf-10a
Procedure, shortened: as §1

Row | SMILES | Activity
22 | CO[C@@H]1CC=C2NN(c3cc4ccccc4[nH]3)C(=O)C[C@]2(c2ccncc2)O1 | Non-toxic
23 | COc1cc(OC)cc(N2NC3=CC[C@@H](OC)O[C@@]3(c3ccncc3)CC2=O)c1 | Non-toxic

Tested on: not listed separately
Test: Cytotoxicity against human MCF10A cells at 3 uM after 72 hrs by MTT assay
Assay type: cell-based
Conditions: mcf-10a
Procedure, shortened: as §1

Row | SMILES | Activity
24 | CO[C@@H]1CC=C2NN(c3cc4ccccc4[nH]3)C(=O)C[C@]2(c2ccncc2)O1 | Non-toxic
25 | COc1cc(OC)cc(N2NC3=CC[C@@H](OC)O[C@@]3(c3ccncc3)CC2=O)c1 | Non-toxic

Tested on: not listed separately
Test: Cytotoxicity against human MCF10A cells at 10 uM after 72 hrs by MTT assay
Assay type: cell-based
Conditions: mcf-10a
Procedure, shortened: as §1

Row | SMILES | Activity
26 | CO[C@@H]1CC=C2NN(c3cc4ccccc4[nH]3)C(=O)C[C@]2(c2ccncc2)O1 | Non-toxic
27 | COc1cc(OC)cc(N2NC3=CC[C@@H](OC)O[C@@]3(c3ccncc3)CC2=O)c1 | Non-toxic

Tested on: HCT-116
Test: Growth inhibition of human HCT116 cells after 48 hrs by sulforhodamine B assay
Assay type: functional, cell-based
Conditions: HCT-116, 48 h
Procedure, shortened: (§2)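 Cells were grown in RPMI-1640 with 10% FBS, penicillin, streptomycin and amphotericin B at 37 °C in 5% CO2, then treated for 48 h in triplicate wells. They were fixed with cold 50% TCA for 1 h at 4 °C, stained with 0.4% SRB in 1% acetic acid for 10 min at RT, and dissolved in 10 mM Tris (pH 10.5) before reading A570. Percent inhibition was calculated against untreated cells after blank subtraction. IC50 is the concentration giving a 50% reduction in net protein increase, reported as mean ± SEM from ≥3 independent runs.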

Row | SMILES | IC50
28 | CO[C@@H]1CC=C2NN(c3cc(Cl)cc(Cl)c3)C(=O)C[C@]2(c2ccncc2)O1 | 9.1 µM
29 | COc1ccc(N2NC3=CC[C@@H](OC)O[C@@]3(c3ccccc3)CC2=O)cc1 | 11.3 µM
30 | CO[C@@H]1CC=C2NN(c3cc4ccccc4[nH]3)C(=O)C[C@]2(C)O1 | 18.3 µM
31 | CO[C@@H]1CC=C2NN(c3cc4ccccc4[nH]3)C(=O)C[C@]2(c2ccncc2)O1 | 4.35 µM
32 | COc1cc(OC)cc(N2NC3=CC[C@@H](OC)O[C@@]3(c3ccncc3)CC2=O)c1 | 6.5 µM
33 | CO[C@@H]1CC=C2NN(c3cncnc3)C(=O)C[C@]2(C)O1 | 15.1 µM
34 | COc1cc(OC)cc(N2NC3=CC[C@@H](OC)O[C@@]3(C)CC2=O)c1 | 24.3 µM
35 | CO[C@@H]1CC=C2NN(c3cc4ccccc4[nH]3)C(=O)C[C@]2(c2ccccc2)O1 | 8.2 µM

Tested on: SK-N-SH
Test: Growth inhibition of human SK-N-SH cells after 48 hrs by sulforhodamine B assay
Assay type: functional, cell-based
Conditions: not given
Procedure, shortened: as §2

Row | SMILES | IC50
36 | CO[C@@H]1CC=C2NN(c3cc(Cl)cc(Cl)c3)C(=O)C[C@]2(c2ccncc2)O1 | 8.3 µM
37 | COc1ccc(N2NC3=CC[C@@H](OC)O[C@@]3(c3ccccc3)CC2=O)cc1 | 10.4 µM
38 | CO[C@@H]1CC=C2NN(c3cc4ccccc4[nH]3)C(=O)C[C@]2(C)O1 | 19.5 µM
39 | CO[C@@H]1CC=C2NN(c3cc4ccccc4[nH]3)C(=O)C[C@]2(c2ccncc2)O1 | 3.9 µM
40 | COc1cc(OC)cc(N2NC3=CC[C@@H](OC)O[C@@]3(c3ccncc3)CC2=O)c1 | 6.4 µM
41 | CO[C@@H]1CC=C2NN(c3cncnc3)C(=O)C[C@]2(C)O1 | 16.6 µM
42 | COc1cc(OC)cc(N2NC3=CC[C@@H](OC)O[C@@]3(C)CC2=O)c1 | 23.7 µM
43 | CO[C@@H]1CC=C2NN(c3cc4ccccc4[nH]3)C(=O)C[C@]2(c2ccccc2)O1 | 9.1 µM

Tested on: SK-BR-3
Test: Growth inhibition of human SK-BR-3 cells after 48 hrs by sulforhodamine B assay
Assay type: functional, cell-based
Conditions: SK-BR-3, 48 h
Procedure, shortened: as §2

Row | SMILES | IC50
44 | CO[C@@H]1CC=C2NN(c3cc(Cl)cc(Cl)c3)C(=O)C[C@]2(c2ccncc2)O1 | 5.5 µM
45 | COc1ccc(N2NC3=CC[C@@H](OC)O[C@@]3(c3ccccc3)CC2=O)cc1 | 8.4 µM
46 | CO[C@@H]1CC=C2NN(c3cc4ccccc4[nH]3)C(=O)C[C@]2(C)O1 | 4.1 µM
47 | CO[C@@H]1CC=C2NN(c3cc4ccccc4[nH]3)C(=O)C[C@]2(c2ccncc2)O1 | 0.15 µM
48 | COc1cc(OC)cc(N2NC3=CC[C@@H](OC)O[C@@]3(c3ccncc3)CC2=O)c1 | 0.21 µM
49 | CO[C@@H]1CC=C2NN(c3cncnc3)C(=O)C[C@]2(C)O1 | 3.4 µM
50 | COc1cc(OC)cc(N2NC3=CC[C@@H](OC)O[C@@]3(C)CC2=O)c1 | 5.7 µM
51 | CO[C@@H]1CC=C2NN(c3cc4ccccc4[nH]3)C(=O)C[C@]2(c2ccccc2)O1 | 0.53 µM

Tested on: DU-145
Test: Growth inhibition of human DU145 cells after 48 hrs by sulforhodamine B assay
Assay type: functional, cell-based
Conditions: DU-145, 48 h
Procedure, shortened: as §2

Row | SMILES | IC50
52 | CO[C@@H]1CC=C2NN(c3cc(Cl)cc(Cl)c3)C(=O)C[C@]2(c2ccncc2)O1 | 7.6 µM
53 | COc1ccc(N2NC3=CC[C@@H](OC)O[C@@]3(c3ccccc3)CC2=O)cc1 | 10.1 µM
54 | CO[C@@H]1CC=C2NN(c3cc4ccccc4[nH]3)C(=O)C[C@]2(C)O1 | 14.4 µM
55 | CO[C@@H]1CC=C2NN(c3cc4ccccc4[nH]3)C(=O)C[C@]2(c2ccncc2)O1 | 4.1 µM
56 | COc1cc(OC)cc(N2NC3=CC[C@@H](OC)O[C@@]3(c3ccncc3)CC2=O)c1 | 5.9 µM
57 | CO[C@@H]1CC=C2NN(c3cncnc3)C(=O)C[C@]2(C)O1 | 17.1 µM
58 | COc1cc(OC)cc(N2NC3=CC[C@@H](OC)O[C@@]3(C)CC2=O)c1 | 22.2 µM
59 | CO[C@@H]1CC=C2NN(c3cc4ccccc4[nH]3)C(=O)C[C@]2(c2ccccc2)O1 | 7.9 µM

Tested on: A549
Test: Growth inhibition of human A549 cells after 48 hrs by sulforhodamine B assay
Assay type: functional, cell-based
Conditions: A549, 48 h
Procedure, shortened: as §2

Row | SMILES | IC50
60 | CO[C@@H]1CC=C2NN(c3cc(Cl)cc(Cl)c3)C(=O)C[C@]2(c2ccncc2)O1 | 7.5 µM
61 | COc1ccc(N2NC3=CC[C@@H](OC)O[C@@]3(c3ccccc3)CC2=O)cc1 | 7.1 µM
62 | CO[C@@H]1CC=C2NN(c3cc4ccccc4[nH]3)C(=O)C[C@]2(C)O1 | 3.92 µM
63 | CO[C@@H]1CC=C2NN(c3cc4ccccc4[nH]3)C(=O)C[C@]2(c2ccncc2)O1 | 4.05 µM
64 | COc1cc(OC)cc(N2NC3=CC[C@@H](OC)O[C@@]3(c3ccncc3)CC2=O)c1 | 6.22 µM
65 | CO[C@@H]1CC=C2NN(c3cncnc3)C(=O)C[C@]2(C)O1 | 4.1 µM
66 | COc1cc(OC)cc(N2NC3=CC[C@@H](OC)O[C@@]3(C)CC2=O)c1 | 6.15 µM
67 | CO[C@@H]1CC=C2NN(c3cc4ccccc4[nH]3)C(=O)C[C@]2(c2ccccc2)O1 | 8.67 µM

Tested on: not listed separately
Test: Growth inhibition of human MCF10A cells after 48 hrs by sulforhodamine B assay
Assay type: cell-based
Conditions: MCF-10A
Procedure, shortened: as §2

Row | SMILES | IC50
68 | CO[C@@H]1CC=C2NN(c3cc4ccccc4[nH]3)C(=O)C[C@]2(c2ccncc2)O1 | > 55 µM
69 | COc1cc(OC)cc(N2NC3=CC[C@@H](OC)O[C@@]3(c3ccncc3)CC2=O)c1 | > 51 µM
70 | CO[C@@H]1CC=C2NN(c3cc4ccccc4[nH]3)C(=O)C[C@]2(c2ccccc2)O1 | > 38 µM
